Experimental data taken from the EternaBench riboswitch data.

Test system: MS2 coat protein
Assay: apparent Kd, MS2 coat protein; higher = weaker binding; RNA-MaP array
Outline: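 Incubations were done at room temperature with fluorescently labeled MS2 coat protein at 1.5 nM to 3 μM and designed RNAs transcribed on an Illumina sequencing chip from sequenced DNA templates, with or without input ligand. Apparent Kd is the median of binding curves fitted for each cluster. Designs with fewer than 10 measured clusters were excluded.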

[1] = designed as: OFF switch for flavin mononucleotide, no ligand
[2] = ligand present: flavin mononucleotide, designed as: OFF switch for flavin mononucleotide
[3] = designed as: ON switch for flavin mononucleotide, no ligand
[4] = ligand present: flavin mononucleotide, designed as: ON switch for flavin mononucleotide
[5] = designed as: OFF switch for theophylline, no ligand
[6] = ligand present: theophylline, designed as: OFF switch for theophylline
[7] = designed as: ON switch for theophylline, no ligand
[8] = ligand present: theophylline, designed as: ON switch for theophylline
[9] = designed as: ON switch for tryptophan, no ligand
[10] = ligand present: tryptophan, designed as: ON switch for tryptophan

Row | Sequence | apparent Kd [1] | apparent Kd [2] | other results
1 | UUACAACAUGAGGAUCACCCAUGUUAGGAUAUACGAGGGACAGCGCGGUUAUAUCCCUGUAGAAGGAACACGGG | 39.6 nM | 47.6 nM | –
2 | GCGGGACAUGAGGAUCACCCAUGUGAGGAUAUGUGCAGUGGCAGGGACAGUUAAAAGUACAGAAGGCACAGCCC | 19.7 nM | 17.6 nM | –
3 | CACCCGUCGACUUAGGAUAUACUGUUGUGAACAUGAGGAUCACCCAUGUAUUAAGCUAGAACGAAGUAGAAGGAAGUUUUCCUUGC | – | – | apparent Kd [3]: 15.6 nM; apparent Kd [4]: 13.1 nM
4 | GGCGGGAGAAUAGGAUAUUCCGGUAAUCGACAUGAGGAUCACCCAUGUACCGUUCAACCGAUACCGAAGAAGGAUUAUAAGCCU | – | – | apparent Kd [3]: 16.6 nM; apparent Kd [4]: 13.8 nM
5 | UCUCAUCAGUAGAAGGGCAGACCCUAACAAGGUGCAGGAUAUACUCUAAGUCCUACAUGAGGAUCACCCAUGUCAUAUAUCGGG | 323 nM | 196 nM | –
6 | ACCCUCUAUGAGAAGGAGAGCUUCGCUAGUUAUCUAGGAUAUCACGGAGGACCACUGACACUCCGACAUGAGGAUCACCCAUGU | – | – | apparent Kd [3]: 16.5 nM; apparent Kd [4]: 13.9 nM
7 | AAAGAUUCCUGAACGCCGCAUACCGAUGAUACCAGCCAACGGAAAGGCCCUUGGCAGCAUUAAACAUGAGGAUCACCCAUGUCUA | – | – | apparent Kd [5]: 11.8 nM; apparent Kd [6]: 13.9 nM
8 | UAUUGGAUAGGAUAUACAUGAGGAUCACCCAUGUUUUCAUUGGACGAGGACGCUCUUCGUAGAAGGAUCGGCUA | 10.8 nM | 10.2 nM | –
9 | AUGGAACAUGAGGAUCACCCAUGUGAUGAUACCAGAUUAACGCUUAUCCCUUGGCAGCAUGUCCGCCCUCAACCUGUGGCGUAUU | – | – | apparent Kd [7]: 22.2 nM; apparent Kd [8]: 26.1 nM
10 | AAUAAGAAAGGAUAUACAGAGGAUAAACUAAUAAAUAAAGGACAUGAGGAUCACCCAUGUAGAAGGUUCAAAAU | 11.9 nM | 11.7 nM | –
11 | GUCCUCGACACGGCCGCCACUGGCUCGCCUGUUGGCGCCGACCCACAUGAGGAUCACCCAUGUUCCAGGACCGGGUGUCACAGCA | – | – | apparent Kd [9]: 224 nM; apparent Kd [10]: 157 nM
12 | AGCUCGACUCGCAGCUGGAUGCCCGCUUGCCGAGGACCGGUACGGCCGCCACUCGUCACUCGACAUGAGGAUCACCCAUGUGAUA | – | – | apparent Kd (designed as: OFF switch for tryptophan, no ligand): 88.3 nM; apparent Kd (ligand present: tryptophan, designed as: OFF switch for tryptophan): 45.6 nM
13 | GUGAUACAUGAGGAUCACCCAUGUUAAGGUCUUGCAGGAUAUCCAGAACUCGAGAUAGAUGGAGAAGGGCAUGCAU | – | – | apparent Kd [3]: 12.6 nM; apparent Kd [4]: 9.76 nM
14 | AGUACAAUAUUAGGAUAUUGACAAAACAUGAGGAUCACCCAUGUAAGGCAAGUGCAAGGGAGAGUCAAGAAGGAAAACUGAGUU | – | – | apparent Kd [3]: 38.4 nM; apparent Kd [4]: 30 nM
15 | CAACCACACAUAAGGCAAGGACAUGAGGAUCACCCAUGUGGUAGAAGGCAUCCUAAUGCGGACGAUGAGGAUAUACGACGUGCA | 75.5 nM | 50 nM | –
16 | AUCACCUUCAAGAAGGUCCCAUACAUGAGGAUCACCCAUGUAAACAAAAUAAUAUGAAAUAAAAGGAAGGAUAUUGAACCAUGA | – | – | apparent Kd [3]: 55.1 nM; apparent Kd [4]: 30.3 nM
17 | GCCUGACCCAUAGGAUAUCGCGUAGCUGCCGGCUACGACACAUGAGGAUCACCCAUGUAUCAAAUCGAGAAGGAUGAUCUGCAA | – | – | apparent Kd [3]: 272 nM; apparent Kd [4]: 168 nM
18 | AUCAUAAGAGUAGGAUAUCGACAUGAGGAUCACCCAUGUACCUUGGAUGACCGCUAAUGGUUUAUCGAGAAGGACUUUUCCUCC | 8.2 nM | 10.2 nM | –
19 | CCGCGACCUGAGAAGGGCUGCCAAGGGAGACACAUGAGGAUCACCCAUGUCGGGUGGUCCUGCUAGCAGGAUAUCAUCGCAGGA | 173 nM | 225 nM | –
20 | GGGCCACCUCUAACAUGAGGAUCACCCAUGUUCGUCGGUUCCGAGGAUAUGUCUAGACGUAACGGACAGAAGGCGGUCCGGCUG | 26.2 nM | 81 nM | –
21 | GACGAGUAGACGGCCGCCACUAUGCUGCGCAGCCCUAGAAACGCACAUGAGGAUCACCCAUGUCUUAGGACCGGGUCGAACUUAA | – | – | apparent Kd [9]: 78.5 nM; apparent Kd [10]: 65.7 nM
22 | GAUGGCCUAGGAUAUACGCGUUGGUUGGCUCGUCACGAUACACAUGAGGAUCACCCAUGUAGAAGGAGGAGAGU | 10.5 nM | 11.7 nM | –
23 | UACCCAUUAGAGAAGGUUGACGCCCUAGUUGUCAAAGGAUAUCUCCUCGAGGCUACACAUGAGGAUCACCCAUGUUCACAGGUC | 9.35 nM | 8.92 nM | –
24 | GAGUACUGGUUAGGGAGAAAUACAUGAGGAUCACCCAUGUCCAGAAGGAUUCAGUAAGUGCCGGAAUAGGAUAUGGAACUAAAA | – | – | apparent Kd [3]: 246 nM; apparent Kd [4]: 105 nM

Row | Sequence | apparent Kd [1] | apparent Kd [2] | other results
25 | GUAUCGGUUGAGAAGGCGGCGGAGACAUAACUUGGUCCCAACAUGAGGAUCACCCAUGUUAAAUCCGAGGAUAUCAACAAAGCC | 6.84 nM | 18.9 nM | –
26 | ACCGAGGCAAUGGAUACCAGUGCGCCACAAUCGUGCUUCAACAUGAGGAUCACCCAUGUGCACCCUUGGCAGCCAACGGGCUCAU | – | – | apparent Kd [5]: 21.9 nM; apparent Kd [6]: 19.9 nM
27 | AUCAAGUCAGGAUAUGAACUAAAGAUGGAAAACGUAGCAAAACAGAAGGGACAUGAGGAUCACCCAUGUGGAAG | 19.9 nM | 17 nM | –
28 | GCGGAACAUGAGGAUCACCCAUGUCAGGAUAUACGCACGGAGUAGGAGGAGGCCUAUGGUAGAAGGGACAGUGA | 10.8 nM | 10.2 nM | –
29 | GUCGUAGGCUAAGGAUAUAGUGAAAGAGUGAAGGCCUGAUCAGACAUGAGGAUCACCCAUGUGAACUAGAAGGUAGGCAAGGCU | 13.5 nM | 12.5 nM | –
30 | CUGCGCUCGAAGAAGGGCUGCCACAUGAGGAUCACCCAUGUCACUGACACCGAAGUUAGAAAGUAGCAGGAUAUUCAGGGUCCU | – | – | apparent Kd [3]: 49.2 nM; apparent Kd [4]: 32.4 nM
31 | UAAUACCAUACAGGAUAUACUUAGCCCAAAACAUGAGGAUCACCCAUGUAUUGGAGUCCUCGGCGGUAGAAGGGUACAGAAAGA | 19.5 nM | 16.4 nM | –
32 | AUAAAACUAAUACAUGAGGAUCACCCAUGUGAAACACAUACGAGAAGGGCGACAGUCUCAUACACGCAGGAUAUCGGCUAAACG | – | – | apparent Kd [3]: 10.8 nM; apparent Kd [4]: 9.95 nM
33 | AAAAUUCUAGUGAGGAUAUGGUACGUUGUAGUAAGCCAGAAGGCACAUGAGGAUCACCCAUGUAUAAUGGACGA | 31.1 nM | 148 nM | –
34 | UCCACGGACCAAGGAUAUCCACAGUGAACCAGAGGAGAAGGUGGGAAUUACAUGAGGAUCACCCAUGUACGGGAUCUCCUGUAU | – | – | apparent Kd [3]: 47.5 nM; apparent Kd [4]: 41.7 nM
35 | UUUACGAACGUGGAAAUACAUGAGGAUCACCCAUGUCAAUUGUAGGAUAUCCGGCUCAAAGAAAUGGAGAAGGACAACGACUCC | – | – | apparent Kd [3]: 13.4 nM; apparent Kd [4]: 12.7 nM
36 | CCCUCGUUAUAGAAGGUCACAUUAAAUAAACAUGAAGGAUAUAUACCCAUUACACAUGAGGAUCACCCAUGUUAGGGCUGGCAU | 14.2 nM | 13.6 nM | –
37 | AUUUCAAACAUGAGGAUCACCCAUGUCAAGUUUGAGCAACUAAGAAGGUCAGAUCCAUAAGCACUGAAGGAUAUUAAGAGGUAC | 31.8 nM | 22 nM | –
38 | UCUGUGAUUCAAGGAUAUAAGUCGAGUGCUUGCUUAGAAGGUGACGAACAUGAGGAUCACCCAUGUGCUUUAUUCUUAUGCAUC | 29.2 nM | 25.6 nM | –
39 | CGCAAGAUCUUAGGAUAUCUGUGAGCCAAGACUAGAGAAGGAAGGAGGCUGUGCAACAUGAGGAUCACCCAUGUAUCCCGUGCA | 39.7 nM | 35.4 nM | –
40 | ACCUGGCGGCAGAAGGCCCGCGAUUAACGUAAGGGAGGAUAUGCAUUGUGCGGUGGGACAUGAGGAUCACCCAUGUGCAGCCAG | 672 nM | 409 nM | –
41 | GGAAAAUAUAGGGAUACCAGAUAUGGCGUUGACAUGAGGAUCACCCAUGUCUUAGCAGUGAUCCCUUGGCAGCCCACACCAUCCG | – | – | apparent Kd [7]: 71.6 nM; apparent Kd [8]: 34 nM
42 | CGUUGACAUGAGGAUCACCCAUGUUCCCUAGCCACAGGAUAUCGACGCGUGCUCGCUAGACGAGAAGGGUGGUAAA | – | – | apparent Kd [3]: 30.4 nM; apparent Kd [4]: 11.7 nM
43 | GCACAACAUGAGGAUCACCCAUGUCGAGAUACCAGAACAUAUAUAUUCCCUUGGCAGCUCACACCUUUAAUGUAAAAUUCUUUGG | – | – | apparent Kd [7]: 12.7 nM; apparent Kd [8]: 14.5 nM
44 | GCCUAUAUUGUCAGGAUAUGCAUAAAGGAAAAGAAGCAGAAGGGACAUGAGGAUCACCCAUGUUACAGCCAAUA | 6.84 nM | 12.6 nM | –
45 | GCAUUAGGGUAAGGAUAUUGAAUUAAACAUGGCAAAGUAAUUUUUGACAUGAGGAUCACCCAUGUCAAGAAGGUACUCAUUCAU | 6.08 nM | 5.74 nM | –
46 | GGCGACAUGAGGAUCACCCAUGUGACACCUCGAGGACCGGUACGGCCGCCACUCGUAACCUGCACUAUAGCUACCACGAUUAGCC | – | – | apparent Kd [9]: 193 nM; apparent Kd [10]: 42.4 nM
47 | UAGAUCCCAGUCAGGAUAUCCAGGGAGAAUAGGAGGGAGAAGGGACAUGAGGAUCACCCAUGUAUGCGACUACC | 7.91 nM | 8.92 nM | –
